Measured values reported in ChEMBL document CHEMBL4680104, “Structure-Based Optimization of Small-Molecule Inhibitors for the β-Catenin/B-Cell Lymphoma 9 Protein-Protein Interaction” (J Med Chem, 2018).

Tests used:
[1] = molecular target: T1, beta-catenin-B-cell lymphoma 9 protein complex (Homo sapiens, UniProt P35222); assay: Inhibition of protein interaction between C-terminal 6x-histidine tagged full-length beta-catenin (1 to 781 residues) (unknown origin)/N-terminal biotinylated human BCL9 ( 350 to 375 residues) incubated for 1 hr by Alpha-screen competitive inhibition assay; type: protein-complex assay
T1 sequence (P35222 whole entry): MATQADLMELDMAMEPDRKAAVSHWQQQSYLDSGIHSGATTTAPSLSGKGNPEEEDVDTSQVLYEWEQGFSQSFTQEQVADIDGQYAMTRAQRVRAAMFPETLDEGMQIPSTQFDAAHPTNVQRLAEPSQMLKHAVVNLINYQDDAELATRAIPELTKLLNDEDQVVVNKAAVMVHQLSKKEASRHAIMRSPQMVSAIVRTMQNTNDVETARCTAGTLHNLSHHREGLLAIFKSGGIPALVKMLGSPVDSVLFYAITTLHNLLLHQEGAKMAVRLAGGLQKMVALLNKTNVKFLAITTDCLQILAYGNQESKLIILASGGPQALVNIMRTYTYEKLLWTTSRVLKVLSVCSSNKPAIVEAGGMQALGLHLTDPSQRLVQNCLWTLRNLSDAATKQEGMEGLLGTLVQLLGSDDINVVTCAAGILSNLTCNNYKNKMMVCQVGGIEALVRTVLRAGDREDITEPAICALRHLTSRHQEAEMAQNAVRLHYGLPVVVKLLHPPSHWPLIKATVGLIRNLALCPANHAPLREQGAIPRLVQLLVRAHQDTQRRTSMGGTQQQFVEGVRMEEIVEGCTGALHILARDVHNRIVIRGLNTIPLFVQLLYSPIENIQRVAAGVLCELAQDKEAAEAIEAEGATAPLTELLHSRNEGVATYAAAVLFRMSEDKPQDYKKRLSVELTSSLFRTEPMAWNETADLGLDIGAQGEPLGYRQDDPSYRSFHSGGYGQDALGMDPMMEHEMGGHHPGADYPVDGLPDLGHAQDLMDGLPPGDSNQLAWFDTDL
T1 sequence (O00512 whole entry): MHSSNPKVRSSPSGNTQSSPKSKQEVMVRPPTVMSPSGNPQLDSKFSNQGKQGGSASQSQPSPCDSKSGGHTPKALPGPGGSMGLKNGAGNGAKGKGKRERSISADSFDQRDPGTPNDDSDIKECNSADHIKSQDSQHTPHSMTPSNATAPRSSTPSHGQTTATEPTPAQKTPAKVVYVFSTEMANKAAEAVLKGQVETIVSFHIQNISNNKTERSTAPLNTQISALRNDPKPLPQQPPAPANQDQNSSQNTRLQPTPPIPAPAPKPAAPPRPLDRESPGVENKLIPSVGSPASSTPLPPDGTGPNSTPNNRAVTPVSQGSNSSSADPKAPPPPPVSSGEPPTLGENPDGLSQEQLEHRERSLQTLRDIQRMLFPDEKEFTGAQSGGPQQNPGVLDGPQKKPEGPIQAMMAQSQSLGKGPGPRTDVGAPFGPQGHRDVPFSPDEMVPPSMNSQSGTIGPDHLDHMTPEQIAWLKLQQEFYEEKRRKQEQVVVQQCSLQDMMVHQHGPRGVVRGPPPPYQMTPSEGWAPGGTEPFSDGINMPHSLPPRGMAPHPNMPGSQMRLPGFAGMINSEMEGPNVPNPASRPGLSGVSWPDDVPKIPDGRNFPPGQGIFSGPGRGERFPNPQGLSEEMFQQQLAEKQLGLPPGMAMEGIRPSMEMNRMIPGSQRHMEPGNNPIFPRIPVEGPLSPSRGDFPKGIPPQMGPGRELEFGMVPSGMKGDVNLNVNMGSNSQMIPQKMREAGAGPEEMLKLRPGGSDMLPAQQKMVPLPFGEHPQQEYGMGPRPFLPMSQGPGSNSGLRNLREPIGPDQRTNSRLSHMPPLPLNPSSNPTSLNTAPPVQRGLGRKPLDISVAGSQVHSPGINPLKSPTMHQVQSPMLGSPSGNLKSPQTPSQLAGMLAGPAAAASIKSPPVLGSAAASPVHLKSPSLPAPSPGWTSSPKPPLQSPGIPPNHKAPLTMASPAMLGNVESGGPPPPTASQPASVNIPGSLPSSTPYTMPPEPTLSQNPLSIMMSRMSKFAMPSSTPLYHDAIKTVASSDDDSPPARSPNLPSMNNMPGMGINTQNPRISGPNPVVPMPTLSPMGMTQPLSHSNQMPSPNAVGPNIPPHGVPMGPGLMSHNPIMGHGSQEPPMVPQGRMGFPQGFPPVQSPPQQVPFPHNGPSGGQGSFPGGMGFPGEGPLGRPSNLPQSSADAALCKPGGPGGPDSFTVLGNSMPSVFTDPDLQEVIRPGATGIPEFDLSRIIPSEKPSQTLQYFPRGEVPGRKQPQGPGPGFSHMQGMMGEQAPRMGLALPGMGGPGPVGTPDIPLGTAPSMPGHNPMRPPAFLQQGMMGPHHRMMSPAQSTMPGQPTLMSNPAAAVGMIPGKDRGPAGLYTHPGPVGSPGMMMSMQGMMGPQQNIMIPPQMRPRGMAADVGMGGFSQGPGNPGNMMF
Method in brief: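 Full-length β-catenin (residues 1–781) with a C-terminal His6 tag was expressed in E. coli BL21(DE3) after IPTG induction at 20 °C. It was purified by Ni-NTA, anion-exchange and size-exclusion chromatography. For the assay, 40 nM β-catenin was preincubated for 30 min at 4 °C with 5 nM biotinylated BCL9 or 10 nM biotinylated E-cadherin. Inhibitor was then added for 1 h at 4 °C, followed by 10 μg/mL donor and acceptor beads for 1 h at 4 °C. IC50 was obtained by nonlinear fit and converted to Ki by the Nikolovska-Coleska method. Triplicate, mean ± SD.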

MDA-MB-231 = assay: Cytotoxicity in human MDA-MB-231 cells assessed as reduction in cell viability incubated for 72 hrs by MTS assay; type: functional, cell-based; conditions: MDA-MB-231, 72 h
Method in brief: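 Triple-negative breast cancer line seeded at 5 × 10^3 cells/well, held overnight at 37 °C, then exposed to inhibitor over a concentration range for 72 h. Viability read out with a fresh 1:19 mix of PMS (0.92 mg/mL) and MTS (2 mg/mL), incubated 3 h at 37 °C, A490 measured.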

SW480 [2] = assay: Cytotoxic activity in human SW480 cells at 50 to 100 uM incubated for 4 hrs by LDH release assay; type: cell-based; conditions: sw480, 4 h, dose 50-100 µM
Method in brief: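 SW480 cells were seeded at 2 × 10^4 cells/well and kept overnight at 37 °C. They were then exposed to a range of inhibitor concentrations for 4 h. LDH in the culture supernatant was measured with a diagnostic kit by absorbance at 490 nm. Percent cytotoxicity was calculated from experimental release against maximum release, with background subtracted. Run in triplicate.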

SW480 [3] = assay: Cytotoxicity in human SW480 cells assessed as reduction in cell viability incubated for 72 hrs by MTS assay; type: functional, cell-based; conditions: SW480, 72 h
Method in brief: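 Cells seeded at 5 × 10^3 cells/well, kept overnight at 37 °C, then exposed to inhibitors at various concentrations for 72 h. Viability read with a freshly mixed PMS (0.92 mg/mL) : MTS (2 mg/mL) reagent at 1:19, incubated 3 h at 37 °C, A490 measured. […] Triplicate; mean ± SD.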

With `Cc1cc(F)ccc1-c1cc(NC(=O)c2ccc(O[C@H]3CCNC3)c(-c3ccc(F)c(F)c3)c2)ccc1O[C@H]1CCNC1.Cl.Cl` the Ki [1] was 3.5 µM, the IC50 (MDA-MB-231) was 4.1 µM and the Activity (SW480 [2]) was “Toxic”. The IC50 (SW480 [3]) was 0.9 µM.
For `Cl.Cl.O=C(Nc1ccc(O[C@H]2CCNC2)c(-c2ccc(F)cc2)c1)c1ccc(O[C@H]2CCNC2)c(-c2ccc(F)c(F)c2)c1`, the Ki [1] was 2.1 µM and the Activity (SW480 [2]) was “Toxic”.
In the case of `Cl.Cl.O=C(Nc1ccc(O[C@H]2CCNC2)c(-c2ccc(F)cc2)c1)c1cnc(O[C@H]2CCNC2)c(-c2ccc(F)c(F)c2)c1`, the Ki [1] is reported as 8.7 µM, the IC50 (MDA-MB-231) is reported as 3.6 µM and the Activity (SW480 [2]) is reported as “Toxic”. The IC50 (SW480 [3]) was 3 µM.
For `Cl.Cl.O=C(Nc1ccc(O[C@@H]2CCNC2)c(-c2cccc(-c3nn[nH]n3)c2)c1)c1ccc(O[C@H]2CCNC2)c(-c2ccc(F)c(F)c2)c1`, the IC50 (MDA-MB-231) was 73 µM and the IC50 (SW480 [3]) was 41 µM.
For `Cl.Cl.O=C(Nc1ccc(O[C@H]2CCNC2)c(-c2ccc(F)cc2)c1)c1ccc(O[C@H]2CCNC2)c(C2CCC(C(F)(F)F)CC2)c1` (some centres undefined), the Ki [1] was 4.2 µM, the IC50 (MDA-MB-231) was 2.3 µM and the Activity (SW480 [2]) was “Toxic”. For the same compound, the IC50 (SW480 [3]) was 3.6 µM.
With `Cl.Cl.O=C(Nc1ccc(O[C@H]2CCNC2)c(-c2ccc(F)cc2)c1)c1ccc(O[C@H]2CCNC2)c(-c2ccc3ccsc3c2)c1` the Ki [1] was 1.3 µM, the IC50 (MDA-MB-231) was 2.8 µM and the Activity (SW480 [2]) was “Toxic”. For the same compound, the IC50 (SW480 [3]) was 2 µM.
With `Cl.Cl.O=C(Nc1ccc(O[C@H]2CCNC2)c(-c2ccc(F)cc2)c1)c1ccc(O[C@H]2CCNC2)c(-c2ccc3cc(F)ccc3c2)c1` the Ki [1] was 1.3 µM, the IC50 (MDA-MB-231) was 2.1 µM and the Activity (SW480 [2]) was “Toxic”. The IC50 (SW480 [3]) was 1.8 µM.
